Data set [1] is described as follows: Volume of distribution at steady state in C57BL/6 mouse at 2 umol/kg, iv dosed in N-methyl pyrrolidone/blank plasma (10:90 v/v) by LC/MS/MS analysis. Format: ADME, organism-based. To be noted: read-out: Vdss. A digest of the protocol:
(§1)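 Male C57BL/6 mice, saphenous vein injection under light anesthesia, 5 mL/kg. Blood at 5, 30 min and 1, 2, 4, 6, 8 h; brain at 5 min, 1, 4, 8 h; n = 3/time. LC-MS/MS after acetonitrile precipitation (brain water-homogenized). Noncompartmental analysis, 1/Y weighting, terminal slope from ≥3 points.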

In data set [2] the test system is Brain. The data set is described as follows: Drug uptake in C57BL/6 mouse brain at 60 umol/kg, po dosed in HS15/propylenglycol/citrate buffer, pH 4.75, 50 mM (10/5/85, v/v/v) measured 4 hrs post dosing by LC/MS/MS analysis. In kind it is ADME, organism-based. Particulars: in vivo, pH 4.75, 4 h. A digest of the protocol:
(§2)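 Male C57BL/6 mice dosed by oral gavage, 10 mL/kg. Blood sampled 0.25, 0.5, 1, 2, 4, 6 h; brain at 1 and/or 4 h; n = 3 per time. Blood acetonitrile-precipitated, brain water-homogenized then precipitated; LC-MS/MS with weighted linear calibration.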

A short description of data set [3]: AUC (0 to infinity) in C57BL/6 mouse at 2 umol/kg, iv dosed in N-methyl pyrrolidone/blank plasma (10:90 v/v) by LC/MS/MS analysis. Format: ADME, organism-based. On the set-up: dose 2 umol/kg, time infinity, route intravenous. The essentials:
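Male C57BL/6 mice got a single injection into the saphenous vein under light anaesthesia at 5 mL/kg. Blood was taken at 5 and 30 min and 1, 2, 4, 6 and 8 h (n = 3 per time). Blood was extracted by acetonitrile precipitation and quantified by LC-MS/MS against a weighted linear calibration. AUC came from noncompartmental analysis with 1/Y weighting.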

Data set [4] concerns Mus musculus. The data set is described as follows: Antialzheimer activity in APP51/16 transgenic mouse expressing human APP51/16Npa and mouse Thy1 assessed as reduction in amyloid beta (1 to 40) reduction at 180 umol/kg, po measured 4 hrs post dosing. In kind it is functional. On the set-up: scale not given: the % may be the effect or the level left. The essentials:
(§3)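 Hemizygous APP51/16 mice (human APP751 wild-type under murine Thy-1 cassette, C57BL/6 background) gavaged (10 mL/kg), decapitated at 4 h. Forebrain homogenized in TBS with protease inhibitors, 1% TX-100 extract, spun 100000 rpm 30 min 4 °C. Aβ40 by 6E10 electrochemiluminescence immunoassay against spiked nontransgenic extract standards; C99 by APP-C8 western blot, densitometry. Two-tailed Student's t test versus vehicle.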

Data set [5] is described as follows: AUC (0 to infinity) in C57BL/6 mouse at 60 umol/kg, po dosed in HS15/propylenglycol/citrate buffer, pH 4.75, 50 mM (10/5/85, v/v/v) by LC/MS/MS analysis. To be noted: plasma. In kind it is ADME, organism-based. On the set-up: dose 60 umol/kg, route oral, time infinity. The essentials: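 Male C57BL/6 mice were dosed by oral gavage at 10 mL/kg. Blood was sampled at 0.25, 0.5, 1, 2, 4 and 6 h postdose, extracted by acetonitrile precipitation and quantified by LC-MS/MS (typical LLOQ 0.4 ng/mL). AUCinf was obtained by noncompartmental analysis of concentration–time profiles, weighting 1/Y, with at least three terminal log-linear points.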

A short description of data set [6]: Ratio of drug uptake in brain to blood in C57BL/6 mouse at 6 umol/kg, po dosed in HS15/propylenglycol/citrate buffer, pH 4.75, 50 mM (10/5/85, v/v/v) measured 4 hrs post dosing by LC/MS/MS analysis. Format: ADME, organism-based. The essentials:
(§4)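 Male C57BL/6 mice received the dose by oral gavage at 10 mL/kg. Blood and brain were collected at 1 and/or 4 h postdose. Brain was homogenised in water, and both matrices were extracted by acetonitrile precipitation and quantified by LC-MS/MS. The ratio is mean brain (nmol/g) over mean blood (nmol/mL) concentration, n = 3.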

Data set [7] deals with Mus musculus. Description: Antialzheimer activity in APP51/16 transgenic mouse expressing human APP51/16Npa and mouse Thy1 assessed as reduction in brain C99 level reduction at 180 umol/kg, po measured 4 hrs post dosing. In kind it is functional. On the set-up: scale not given: the % may be the effect or the level left. A digest of the protocol:
as §3

Data set [8] can be described thus: Drug uptake in APP51/16 transgenic mouse blood at 180 umol/kg, po measured 4 hrs post dosing by LC/MS/MS analysis. Format: ADME, organism-based. Particulars: read-out: Drug uptake. A digest of the protocol:
(§5)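 APP51/16 transgenic mice given oral gavage (10 mL/kg); blood and forebrain taken at 4 h postdose. Blood extracted by acetonitrile precipitation; brain homogenized in water, then acetonitrile-precipitated. LC-MS/MS quantitation against weighted linear calibration of analyte/internal standard area ratio.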

A further data set concerns MDR1 (human). Description: Apparent permeability across MDCK cells expressing human MDR1 at 5 uM after 2 hrs by LC-MS analysis. Format: ADME, cell-based, Canis lupus familiaris. To be noted: dog. The essentials: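 MDCK cells retrovirally transduced with human MDR1, seeded on transwells ≥3 days; bidirectional transport at 5 μM, 2 h, 37 °C, LC/MS quantitation. Papp = (dQ/dt)/(A·C0), A 0.11 cm2; ER = Papp B>A / Papp A>B. Means of at least three experiments.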

For another data set, the target named is Cytochrome P450 3A4 (Homo sapiens, UniProt P08684). The data set is described as follows: Inhibition of CYP3A4. In kind it is ADME.
Data set [9] in a line: Drug uptake in C57BL/6 mouse blood at 60 umol/kg, po dosed in HS15/propylenglycol/citrate buffer, pH 4.75, 50 mM (10/5/85, v/v/v) measured 1 hr post dosing by LC/MS/MS analysis. Format: ADME, organism-based. To be noted: read-out: Drug uptake. The essentials: as §2
Data set [10] can be described thus: Ratio of drug uptake in brain to blood in C57BL/6 mouse at 60 umol/kg, po dosed in HS15/propylenglycol/citrate buffer, pH 4.75, 50 mM (10/5/85, v/v/v) measured 1 hr post dosing by LC/MS/MS analysis. In kind it is ADME, organism-based. A digest of the protocol:
as §4

A short description of data set [11]: Half life in C57BL/6 mouse at 2 umol/kg, iv dosed in N-methyl pyrrolidone/blank plasma (10:90 v/v) by LC/MS/MS analysis. In kind it is ADME, organism-based. The essentials:
as §1

Data set [12] concerns Brain. Description: Drug uptake in APP51/16 transgenic mouse brain at 180 umol/kg, po measured 4 hrs post dosing by LC/MS/MS analysis. In kind it is ADME, organism-based. Particulars: in vivo. The essentials: as §5
The nature of data set [13]: Blood clearance in C57BL/6 mouse at 2 umol/kg, iv dosed in N-methyl pyrrolidone/blank plasma (10:90 v/v) by LC/MS/MS analysis. Format: ADME, organism-based. The essentials:
as §1

Data set [14] can be described thus: Drug uptake in C57BL/6 mouse blood at 60 umol/kg, po dosed in carboxymethyl cellulose 0.5% w/v in water/Tween 80 (99.5/0.5, v/v) measured 1 hr post dosing by LC/MS/MS analysis. Format: ADME, organism-based. To be noted: read-out: Drug uptake. The essentials: as §2
Data set [15] is described as follows: Drug uptake in C57BL/6 mouse blood at 60 umol/kg, po dosed in carboxymethyl cellulose 0.5% w/v in water/Tween 80 (99.5/0.5, v/v) measured 4 hrs post dosing by LC/MS/MS analysis. To be noted: read-out: Drug uptake. In kind it is ADME, organism-based. A digest of the protocol:
as §2

Data set [16] has as its system Brain. Description: Drug uptake in C57BL/6 mouse brain at 2 umol/kg, iv dosed in N-methyl pyrrolidone/blank plasma (10:90 v/v) measured 4 hrs post dosing by LC/MS/MS analysis. In kind it is ADME, organism-based. Particulars: in vivo. The essentials: as §1
Data set [17] can be described thus: Drug uptake in C57BL/6 mouse blood at 6 umol/kg, po dosed in carboxymethyl cellulose 0.5% w/v in water/Tween 80 (99.5/0.5, v/v) measured 1 hr post dosing by LC/MS/MS analysis. To be noted: read-out: Drug uptake. In kind it is ADME, organism-based. The essentials: as §2
The test system of data set [18] is Brain. Description: Drug uptake in C57BL/6 mouse brain at 60 umol/kg, po dosed in carboxymethyl cellulose 0.5% w/v in water/Tween 80 (99.5/0.5, v/v) measured 4 hrs post dosing by LC/MS/MS analysis. Format: ADME, organism-based. To be noted: in vivo. A digest of the protocol:
as §2

Each structure is given as a SMILES string.

Sequence of Cytochrome P450 3A4 (P08684 whole entry): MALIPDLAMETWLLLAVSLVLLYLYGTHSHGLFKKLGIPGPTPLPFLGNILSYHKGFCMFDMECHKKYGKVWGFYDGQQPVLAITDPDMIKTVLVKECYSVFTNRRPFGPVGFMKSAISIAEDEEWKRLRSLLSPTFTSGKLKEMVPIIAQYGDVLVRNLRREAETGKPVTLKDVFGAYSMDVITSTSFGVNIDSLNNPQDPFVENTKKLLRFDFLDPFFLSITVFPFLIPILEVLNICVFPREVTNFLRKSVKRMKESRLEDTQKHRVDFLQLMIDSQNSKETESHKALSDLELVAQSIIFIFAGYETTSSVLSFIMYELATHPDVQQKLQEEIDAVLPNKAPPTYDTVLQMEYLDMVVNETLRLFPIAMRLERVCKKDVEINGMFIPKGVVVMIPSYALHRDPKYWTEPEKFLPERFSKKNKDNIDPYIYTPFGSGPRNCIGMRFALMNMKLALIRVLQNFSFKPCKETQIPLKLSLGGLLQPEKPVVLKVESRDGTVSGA

The AUC(0-inf) is the area under the concentration-time curve extrapolated to infinity. For orientation: Kp means the ratio of the level in a tissue or fluid to that in plasma or blood. In general, Papp refers to a coefficient for how fast a substance crosses the barrier. Usually IC50 stands for the concentration at which inhibition is half-maximal. By half-life is commonly meant the time needed for the level to fall by half in the phase considered. For orientation: clearance means the rate of elimination divided by the concentration. `CC(C)(C)c1cccc(CN[C@H]2CS(=O)(=O)C[C@@H](Cc3cc(F)c(N)c(OC(C(F)(F)F)C(F)(F)F)c3)[C@@H]2O)c1`: the Vd in [1] is 16.3 L/kg. Further, the Drug uptake in the data set on Brain [2] is on record as 0.15 nmol/g; in the data set on Brain [12], 1.5 nmol/g. The results for the AUC(0-inf) in data set [3] and in [5] were 0.407 µM·h and 4.07 µM·h, respectively. Further, the Activity worked out at 6% in the data set with Mus musculus [4] and 22% with Mus musculus [7]. In addition, the Kp at 4 h in data set [6] amounted to 0.3. For the same molecule, the concentration at 4 h in data set [8] turned out to be 3700 nM. Besides, the Papp at 2 h, 5 µM with MDR1 (human) is 3 ×10⁻⁶ cm/s. At Cytochrome P450 3A4, this molecule showed an IC50 of 0.3 µM. In addition, the concentration at 1 h in [9] was 470 nM. Also, the Kp at 1 h in [10] was found to be 0.5. Further, the half-life in [11] was 2.9 h. In data set [13], this molecule yielded a clearance of 82 mL/min/kg.

For the molecule `CC(C)(C)c1cccc(CN[C@H]2CS(=O)(=O)C[C@@H](Cc3cc(F)c(N)c(OCC(F)(F)F)c3)[C@@H]2O)c1`, the concentration at 1 h in data set [14] came to 4100 nM; in data set [17] it was 30 nM. In addition, the concentration at 4 h in [15] is 1860 nM; in data set [8], 10200 nM. The Vd in data set [1] came to 7.2 L/kg. In data set [3], the AUC(0-inf) was 0.3 µM·h. Further, the Activity amounted to 31% in the data set on Mus musculus [4] and 34% with Mus musculus [7]. Further, the Drug uptake stood at 0.01 nmol/g in the data set with Brain [16], 1.8 nmol/g in the data set on Brain [12] and 0.55 nmol/g in the data set on Brain [18]. Further, the Papp at 2 h, 5 µM with MDR1 (human) amounted to 25 ×10⁻⁶ cm/s. In [11], this molecule gave a half-life of 1.4 h. This molecule also displayed a clearance in [13] of 111 mL/min/kg.

(Values after ChEMBL document CHEMBL2046351, “Discovery of cyclic sulfone hydroxyethylamines as potent and selective β-site APP-cleaving enzyme 1 (BACE1) inhibitors: structure-based design and in vivo reduction of amyloid β-peptides” (J Med Chem, 2012).)
